ChEMBL document CHEMBL3785055, “Arginine-linked neomycin B dimers: synthesis, rRNA binding, and resistance enzyme activity” (Medchemcomm, 2016)
≈ marks a conversion by molar mass, not a printed value. Calls of active or inactive are those of the source. No cut-off for these calls is given here.

Key:
Escherichia coli [1] = experiment: Displacement of F-NEO from Escherichia coli rRNA A-site at 0.1 uM by fluorescence assay
Procedure, shortened: (§1)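 Single-point competitive screen: compound at 0.1 μM added to 0.1 μM F-NEO:A-site RNA complex. Displacement read as emission increase over complex alone (ΔF), expressed as % of fluorescence of 0.1 μM F-NEO. Buffer 10 mM HEPES, 50 mM NaCl, 0.4 mM EDTA, pH 7.0; at least duplicates.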

Homo sapiens = species: Homo sapiens; experiment: Displacement of F-NEO from human rRNA A-site at 0.1 uM by fluorescence assay; procedure, shortened: as §1
[2] = Displacement of F-NEO from human rRNA A-site by fluorescence assay
Bacillus cereus = experiment: Antibacterial activity against Bacillus cereus ATCC 11778 after 16 to 20 hrs by MTT assay; assay type: functional
Procedure, shortened: (§2)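 Strains grown in LB 24 h at 37 °C, 250 rpm; overnight culture diluted 1:1000, grown 4 h, diluted 1:1000 again and added to microplates. Incubation 16–20 h at 37 °C; growth read visually and with MTT (1 mg/mL).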

Staphylococcus aureus [3] = experiment: Antibacterial activity against Staphylococcus aureus ATCC 25923 after 16 to 20 hrs by MTT assay; assay type: functional; procedure, shortened: as §2
[4] = tested on: Staphylococcus epidermidis; experiment: Antibacterial activity against Staphylococcus epidermidis ATCC 12228 after 16 to 20 hrs by MTT assay; assay type: functional; procedure, shortened: as §2
Staphylococcus aureus [5] = experiment: Activity at Staphylococcus aureus AAC(6')-1e/APH(2'')-1a in presence of AcCoA by Ellmans method relative to NEO
[6] = Activity at Eis (unknown origin) at 100 uM in presence of AcCoA by Ellmans method relative to NEO
Procedure, shortened: (§3)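 Acetylation followed by Ellman's method at 412 nm, 2 mM DTNB, 100 μM compound, 25 °C, triplicate, rates normalized to NEO. AcCoA 500 μM for Eis, 150 μM for AAC(3)-IV; enzyme 0.5 μM for Eis, 0.125 μM for AAC(3)-IV; 50 mM buffer.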

Staphylococcus aureus [7] = experiment: Activity at Staphylococcus aureus APH(2'')-1a at 100 uM in presence of […] by […] relative to NEO
[8] = Activity at APH(3')-1a (unknown origin) at 100 uM in presence of […] by […] relative to NEO
Escherichia coli [9] = experiment: Activity at Escherichia coli AAC(3)-4 at 100 uM in presence of AcCoA by Ellmans method relative to NEO; procedure, shortened: as §3
[10] = Selectivity factor, ratio of IC50 for human rRNA A-site to IC50 for Escherichia coli rRNA A-site
Procedure, shortened: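 Ratio from F-NEO displacement titrations, 0.002–2.0 μM compound against 0.1 μM F-NEO:A-site complex (485/535 nm). Measured IC50 stands in for the unmeasurable competition constants in Kd(human)/Kd(E. coli) = 5.75 × K(E. coli)/K(human). Buffer 10 mM HEPES, 50 mM NaCl, 0.4 mM EDTA, pH 7.0.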

[11] = tested on: Mycobacterium tuberculosis; experiment: Activity at Mycobacterium tuberculosis AAC(2')-1c at 100 uM in presence of AcCoA by Ellmans method relative to NEO
Procedure, shortened: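 N-acetylation by AAC(2')-Ic (0.125 μM enzyme) of 100 μM compound with 150 μM AcCoA and 2 mM DTNB in 100 mM buffer, 25 °C. Thiol release followed at 412 nm (ε = 14,150 M⁻¹cm⁻¹). Rates normalized to neomycin B, triplicate.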

[12] = Displacement of F-NEO from Escherichia coli rRNA A-site by fluorescence assay

SMILES	Activity (Escherichia coli [1])	Activity (Homo sapiens)	IC50 [2] [µM]	MIC (Bacillus cereus) [µM]	MIC (Staphylococcus aureus [3]) [µM]	MIC [4] [µM]	Activity (Staphylococcus aureus [5])	Activity [6]	Activity (Staphylococcus aureus [7])	Activity [8]	Activity (Escherichia coli [9])	Ratio IC50 [10]	Activity [11]	IC50 [12] [µM]
N=C(N)NCCC[C@H](N)C(=O)NCCCn1cc(-c2cccc(-c3cn(CCCNC(=O)[C@@H](N)CCCNC(=N)N)nn3)c2)nn1	inactive	inactive												
NC[C@@H]1O[C@@H](O[C@H]2[C@H](O[C@H]3O[C@@H](Cn4cc(-c5cc(C(=O)O)cc(-c6cn(C[C@H]7O[C@@H](O[C@@H]8[C@@H](O)[C@H](N)C[C@H](N)[C@H]8O[C@@H]8O[C@@H](CN)[C@H](O)[C@@H](O)[C@@H]8N)[C@H](O)[C@@H]7O[C@H]7O[C@@H](CN)[C@@H](O)[C@H](O)[C@H]7N)nn6)c5)nn4)[C@H](O[C@H]4O[C@@H](CN)[C@@H](O)[C@H](O)[C@H]4N)[C@@H]3O)[C@@H](O)[C@H](N)C[C@@H]2N)[C@@H](N)[C@H](O)[C@H]1O (stereo in doubt)			50	3 (≈ 4.35 µg/mL)	13 (≈ 18.8 µg/mL)	13 (≈ 18.8 µg/mL)	inactive	inactive	inactive	inactive	Active	5.6	inactive	51
N=C(N)NCCC[C@@H](NC(=O)c1cc(-c2cn(C[C@@H]3O[C@H](O[C@@H]4[C@@H](O)[C@H](N)C[C@H](N)[C@H]4O[C@@H]4O[C@@H](CN)[C@H](O)[C@@H](O)[C@@H]4N)[C@@H](O)[C@H]3O[C@H]3O[C@@H](CN)[C@@H](O)[C@H](O)[C@H]3N)nn2)cc(-c2cn(C[C@H]3O[C@@H](O[C@@H]4[C@@H](O)[C@H](N)C[C@H](N)[C@H]4O[C@@H]4O[C@@H](CN)[C@H](O)[C@@H](O)[C@@H]4N)[C@H](O)[C@@H]3O[C@H]3O[C@@H](CN)[C@@H](O)[C@H](O)[C@H]3N)nn2)c1)C(N)=O (stereo in doubt)			71	3 (≈ 4.81 µg/mL)	> 50	> 50	inactive	inactive	inactive	inactive	30%	7.4	inactive	55
